Laboratory results taken from ChEMBL document CHEMBL2062426 (J Med Chem, 2012).

Assays:
Muscle tissue [1] = assay: Drug metabolism in iv dosed ICR CD1 mouse muscle assessed as radiometabolite 1 level after 30 mins by gamma-counting based HPLC analysis; type: ADME, organism-based; details: in vivo, 0.5 h
Procedure, shortened: (§1)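 Three 10-month-old female ICR (CD1) mice received about 11.1 MBq tracer by tail vein and were killed 30 min pi. Plasma was taken from blood by centrifugation, and urine was collected. Muscle, kidney and liver were homogenized in 1% SDS/PBS and extracted with acetonitrile/acetic acid. Supernatants were γ-counted, %ID/g was computed against a dose aliquot, and samples were run on C18 radio-HPLC with an acetonitrile/water gradient in 0.05% TFA.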

Liver [2] = assay: Half life in C57/Bl6 mouse liver at 250 kBq/g bodyweight, iv administered as bolus dose by PET scanning; type: ADME, organism-based; details: in vivo
Procedure, shortened: (§2)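 Adult C57/Bl6 mice given the 18F tracer by intravenous injection. List-mode PET data acquired for 120 min on a high-resolution small-animal scanner and reconstructed into dynamic frames iteratively. Organ volumes of interest were drawn on co-registered CT. Uptake is counts per mL in the VOI divided by total counts in the mouse ×100 (% ID/mL).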

Kidney [3] = assay: Drug metabolism in iv dosed ICR CD1 mouse kidney assessed as radiometabolite 2 level after 30 mins by gamma-counting based HPLC analysis; type: ADME, organism-based; details: in vivo, 0.5 h; procedure, shortened: as §1
Serum [4] = assay: Drug metabolism in mouse serum at 5 MBq up to 120 mins by radio-HPLC analysis; type: ADME, cell-free; details: 2 h
Procedure, shortened: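 Serum stability was repeated in mouse blood serum at 37 °C, with analysis by radio-HPLC.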

Muscle tissue [5] = assay: Drug metabolism in iv dosed ICR CD1 mouse muscle assessed as radiometabolite 2 level after 30 mins by gamma-counting based HPLC analysis; type: ADME, organism-based; details: in vivo, 0.5 h; procedure, shortened: as §1
Muscle tissue [6] = assay: Drug uptake in C57/Bl6 mouse muscle at 250 kBq/g bodyweight, iv administered as bolus dose up to 120 mins by PET scanning; type: ADME, organism-based; details: in vivo, 2 h; procedure, shortened: as §2
Muscle tissue [7] = assay: Drug metabolism in iv dosed ICR CD1 mouse muscle assessed as radiometabolite 4 level after 30 mins by gamma-counting based HPLC analysis; type: ADME, organism-based; details: in vivo, 0.5 h; procedure, shortened: as §1
Liver [8] = assay: Tmax in C57/Bl6 mouse liver at 250 kBq/g bodyweight, iv administered as bolus dose by PET scanning; type: ADME, organism-based; details: in vivo; procedure, shortened: as §2
Kidney [9] = assay: Half life in C57/Bl6 mouse kidney at 250 kBq/g bodyweight, iv administered as bolus dose by PET scanning; type: ADME, organism-based; details: in vivo; procedure, shortened: as §2
Muscle tissue [10] = assay: Drug metabolism in iv dosed ICR CD1 mouse muscle assessed as radiometabolite 3 level after 30 mins by gamma-counting based HPLC analysis; type: ADME, organism-based; details: in vivo, 0.5 h; procedure, shortened: as §1
Liver [11] = assay: Drug metabolism in iv dosed ICR CD1 mouse liver assessed as radiometabolite 4 level after 30 mins by gamma-counting based HPLC analysis; type: ADME, organism-based; details: in vivo, 0.5 h; procedure, shortened: as §1
Plasma [12] = assay: Drug metabolism in iv dosed ICR CD1 mouse plasma assessed as radiometabolite 1 level after 30 mins by gamma-counting based HPLC analysis; type: ADME, organism-based; details: in vivo, 0.5 h; procedure, shortened: as §1
Serum [13] = assay: Metabolic stability in human serum at 5 MBq up to 120 mins by radio-HPLC analysis; type: ADME, cell-free; details: 2 h
Procedure, shortened: (§3)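 The PBS-formulated 18F tracer (20 μL, 5 MBq) was added to 200 μL human serum and incubated at 37 °C. Samples of 20 μL were taken at 10, 20, 30, 60, 90 and 120 min, quenched in methanol/CH2Cl2 1:1 and centrifuged 2 min. The organic layer was analysed by radio-HPLC (C18; 30% CH3CN/0.1% TFA for 15 min, then gradient).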

[14] = Drug metabolism in iv dosed ICR CD1 mouse urine assessed as radiometabolite 3 level after 30 mins by gamma-counting based HPLC analysis; type: ADME, organism-based; details: in vivo, 0.5 h; procedure, shortened: as §1
Liver [15] = assay: Metabolic stability in iv dosed ICR CD1 mouse liver assessed as compound remaining after 30 mins by gamma-counting based HPLC analysis; type: ADME, organism-based; details: in vivo, 0.5 h; procedure, shortened: as §1
Liver [16] = assay: Drug metabolism in iv dosed ICR CD1 mouse liver assessed as radiometabolite 3 level after 30 mins by gamma-counting based HPLC analysis; type: ADME, organism-based; details: in vivo, 0.5 h; procedure, shortened: as §1
[17] = Drug metabolism in iv dosed ICR CD1 mouse urine assessed as radiometabolite 2 level after 30 mins by gamma-counting based HPLC analysis; type: ADME, organism-based; details: in vivo, 0.5 h; procedure, shortened: as §1
[18] = Metabolic stability in iv dosed ICR CD1 mouse muscle assessed as compound remaining after 30 mins by gamma-counting based HPLC analysis; type: ADME, organism-based, Muscle tissue; details: read-out: Stability; procedure, shortened: as §1
Kidney [19] = assay: Drug metabolism in iv dosed ICR CD1 mouse kidney assessed as radiometabolite 3 level after 30 mins by gamma-counting based HPLC analysis; type: ADME, organism-based; details: in vivo, 0.5 h; procedure, shortened: as §1
Brain = assay: Drug uptake in C57/Bl6 mouse brain at 250 kBq/g bodyweight, iv administered as bolus dose up to 120 mins by PET scanning; type: ADME, organism-based; details: in vivo, 2 h; procedure, shortened: as §2
Plasma [20] = assay: Drug metabolism in iv dosed ICR CD1 mouse plasma assessed as radiometabolite 3 level after 30 mins by gamma-counting based HPLC analysis; type: ADME, organism-based; details: in vivo, 0.5 h; procedure, shortened: as §1
Plasma [21] = assay: Drug metabolism in iv dosed ICR CD1 mouse plasma assessed as radiometabolite 4 level after 30 mins by gamma-counting based HPLC analysis; type: ADME, organism-based; details: in vivo, 0.5 h; procedure, shortened: as §1
Liver [22] = assay: Drug metabolism in iv dosed ICR CD1 mouse liver assessed as radiometabolite 2 level after 30 mins by gamma-counting based HPLC analysis; type: ADME, organism-based; details: in vivo, 0.5 h; procedure, shortened: as §1
[23] = Octanol-water partition coefficient, log D of the compound after 1 min by gamma-counting at pH 7.4; type: physicochemical
Procedure, shortened: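 About 20 kBq of tracer was shaken for 1 min at room temperature in 0.5 mL PBS pH 7.4 with 0.5 mL 1-octanol, then centrifuged (3000 rpm, 2 min). Triplicate 100 μL samples of each phase were γ-counted. log D7.4 is log(cpm octanol/cpm PBS), from two independent experiments in triplicate, given as mean ± SD.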

Kidney [24] = assay: Drug metabolism in iv dosed ICR CD1 mouse kidney assessed as radiometabolite 4 level after 30 mins by gamma-counting based HPLC analysis; type: ADME, organism-based; details: in vivo, 0.5 h; procedure, shortened: as §1
[25] = Drug metabolism in iv dosed ICR CD1 mouse urine assessed as radiometabolite 1 level after 30 mins by gamma-counting based HPLC analysis; type: ADME, organism-based; details: in vivo, 0.5 h; procedure, shortened: as §1
Mus musculus = assay: Drug metabolism in C57/Bl6 mouse assessed as defluorination at 250 kBq/g bodyweight, iv administered as bolus dose up to 120 mins by PET scanning; type: ADME, organism-based; details: in vivo, 2 h; procedure, shortened: as §2
Kidney [26] = assay: Metabolic stability in iv dosed ICR CD1 mouse kidney assessed as compound remaining after 30 mins by gamma-counting based HPLC analysis; type: ADME, organism-based; details: in vivo, 0.5 h; procedure, shortened: as §1
[27] = Drug metabolism in iv dosed ICR CD1 mouse urine assessed as radiometabolite 4 level after 30 mins by gamma-counting based HPLC analysis; type: ADME, organism-based; details: in vivo, 0.5 h; procedure, shortened: as §1
Liver [28] = assay: Drug metabolism in iv dosed ICR CD1 mouse liver assessed as radiometabolite 1 level after 30 mins by gamma-counting based HPLC analysis; type: ADME, organism-based; details: in vivo, 0.5 h; procedure, shortened: as §1
Plasma [29] = assay: Drug metabolism in iv dosed ICR CD1 mouse plasma assessed as radiometabolite 2 level after 30 mins by gamma-counting based HPLC analysis; type: ADME, organism-based; details: in vivo, 0.5 h; procedure, shortened: as §1
[30] = Drug uptake in C57/Bl6 mouse myocardium at 250 kBq/g bodyweight, iv administered as bolus dose up to 120 mins by PET scanning; type: ADME, organism-based; details: in vivo, 2 h; procedure, shortened: as §2
Serum [31] = assay: Drug metabolism in human serum at 5 MBq up to 120 mins by radio-HPLC analysis; type: ADME, cell-free; details: 2 h; procedure, shortened: as §3
[32] = Metabolic stability in iv dosed ICR CD1 mouse urine assessed as compound remaining after 30 mins by gamma-counting based HPLC analysis; type: ADME, organism-based; details: in vivo, 0.5 h; procedure, shortened: as §1
Kidney [33] = assay: Tmax in C57/Bl6 mouse kidney at 250 kBq/g bodyweight, iv administered as bolus dose by PET scanning; type: ADME, organism-based; details: in vivo; procedure, shortened: as §2
Kidney [34] = assay: Drug metabolism in iv dosed ICR CD1 mouse kidney assessed as radiometabolite 1 level after 30 mins by gamma-counting based HPLC analysis; type: ADME, organism-based; details: in vivo, 0.5 h; procedure, shortened: as §1
Lung = assay: Drug uptake in C57/Bl6 mouse lungs at 250 kBq/g bodyweight, iv administered as bolus dose up to 120 mins by PET scanning; type: ADME, organism-based; details: in vivo, 2 h; procedure, shortened: as §2
Plasma [35] = assay: Metabolic stability in iv dosed ICR CD1 mouse plasma assessed as compound remaining after 30 mins by gamma-counting based HPLC analysis; type: ADME, organism-based; details: in vivo, 0.5 h; procedure, shortened: as §1

`COc1ccc(S(=O)(=O)N(Cc2cn(CC[18F])nn2)[C@@H](C(=O)NO)C(C)C)cc1` showed a Drug metabolism (Muscle tissue [1]) of 0 % ID/g, a t1/2 (Liver [2]) of 18 min and a Drug metabolism (Kidney [3]) of 0 % ID/g. The Drug metabolism (Serum [4]) was “Not Active”, the Drug metabolism (Muscle tissue [5]) was 0 % ID/g and the Drug uptake (Muscle tissue [6]) was “Not Active”. It also gave a Drug metabolism (Muscle tissue [7]) of 0 % ID/g, a Tmax (Liver [8]) of 4 min and a t1/2 (Kidney [9]) of 13 min. The Drug metabolism (Muscle tissue [10]) was 0 % ID/g, the Drug metabolism (Liver [11]) was 0.78 % ID/g and the Drug metabolism (Plasma [12]) was 0.17 % ID/g. The Stability (Serum [13]) was “Stable”, the Drug metabolism [14] was 2.32 % ID/g and the Stability (Liver [15]) was 0.78 % ID/g. It also gave a Drug metabolism (Liver [16]) of 1.32 % ID/g, a Drug metabolism [17] of 0.33 % ID/g and a tissue uptake at 0.5 h [18] of 0.21 %ID/g. The Drug metabolism (Kidney [19]) was 0.21 % ID/g, the Drug uptake (Brain) was “Not Active” and the Drug metabolism (Plasma [20]) was 0 % ID/g. It also gave a Drug metabolism (Plasma [21]) of 0 % ID/g, a Drug metabolism (Liver [22]) of 0 % ID/g and a logD at 1 min [23] of 0.6. The Drug metabolism (Kidney [24]) was 0.1 % ID/g, the Drug metabolism [25] was 2.32 % ID/g and the Drug metabolism (Mus musculus) was “Not Active”. The Stability (Kidney [26]) was 4.6 % ID/g, the Drug metabolism [27] was 0.33 % ID/g and the Drug metabolism (Liver [28]) was 0.12 % ID/g. For the same molecule, the Drug metabolism (Plasma [29]) was 0 % ID/g, the Drug uptake [30] was “Not Active” and the Drug metabolism (Serum [31]) was “Not Active”. The Stability [32] was 27.86 % ID/g, the Tmax (Kidney [33]) was 0.5 min and the Drug metabolism (Kidney [34]) was 0.26 % ID/g. The Drug uptake (Lung) was “Not Active” and the Stability (Plasma [35]) was 0.29 % ID/g.
With `CC(C)[C@H](C(=O)NO)N(Cc1ccccc1)S(=O)(=O)c1ccc(OCC[18F])cc1` the t1/2 (Liver [2]) was 7 min, the Tmax (Liver [8]) was 2.5 min and the t1/2 (Kidney [9]) was 3 min. For the same molecule, the Tmax (Kidney [33]) was 1.5 min.
